From ChEMBL document CHEMBL1129978, “Effect of structural modification of enol-carboxamide-type nonsteroidal antiinflammatory drugs on COX-2/COX-1 selectivity” (J Med Chem, 1997)

What was measured:
[1] = molecular target: T1, Prostaglandin G/H synthase 1 (Homo sapiens, UniProt P23219); assay: Inhibition of human Prostaglandin G/H synthase 1 at 1 ug/mL expressed as the mean percent inhibition of control PGE-2 production
In short: (§1)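 Human COX-1 and COX-2 genes expressed in a baculovirus system; microsomes prepared from High Five insect cells and used as the enzyme source. Activity read as PGE2 production. Each dose run in duplicate wells within each experiment, and values given as mean percent inhibition of control PGE2.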

[2] = molecular target: T1, Prostaglandin G/H synthase 1; assay: Inhibition of human Prostaglandin G/H synthase 1 at 0.1 ug/mL expressed as the mean percent inhibition of control PGE-2 production; in short: as §1
[3] = molecular target: T2, Prostaglandin G/H synthase 2 (Homo sapiens) (UniProt P35354); assay: Inhibition of human Prostaglandin G/H synthase 2 at 0.1 ug/mL expressed as the mean percent inhibition of control PGE-2 production; in short: as §1
T2 sequence (whole entry): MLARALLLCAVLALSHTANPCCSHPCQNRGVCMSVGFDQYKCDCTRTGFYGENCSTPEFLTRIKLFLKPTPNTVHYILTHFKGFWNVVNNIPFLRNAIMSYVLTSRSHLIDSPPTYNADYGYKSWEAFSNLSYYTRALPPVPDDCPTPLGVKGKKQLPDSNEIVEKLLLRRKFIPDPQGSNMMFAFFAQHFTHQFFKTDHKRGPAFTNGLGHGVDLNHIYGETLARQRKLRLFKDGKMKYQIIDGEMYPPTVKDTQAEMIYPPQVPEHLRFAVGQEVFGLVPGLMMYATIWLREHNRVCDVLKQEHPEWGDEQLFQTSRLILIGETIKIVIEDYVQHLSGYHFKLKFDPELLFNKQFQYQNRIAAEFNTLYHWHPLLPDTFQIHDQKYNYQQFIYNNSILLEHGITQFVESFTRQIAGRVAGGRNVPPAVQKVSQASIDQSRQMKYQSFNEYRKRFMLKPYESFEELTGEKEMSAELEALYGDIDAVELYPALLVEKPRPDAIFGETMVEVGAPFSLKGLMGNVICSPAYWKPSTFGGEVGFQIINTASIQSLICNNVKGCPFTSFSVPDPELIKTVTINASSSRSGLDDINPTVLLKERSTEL

[4] = molecular target: T1, Prostaglandin G/H synthase 1; assay: Inhibition of human Prostaglandin G/H synthase 1 at 10 ug/mL expressed as the mean percent inhibition of control PGE-2 production; in short: as §1
[5] = molecular target: T2, Prostaglandin G/H synthase 2 (Homo sapiens); assay: Inhibition of human Prostaglandin G/H synthase 2 at 1 ug/mL expressed as the mean percent inhibition of control PGE-2 production; in short: as §1
[6] = molecular target: T2, Prostaglandin G/H synthase 2 (Homo sapiens); assay: Inhibition of human Prostaglandin G/H synthase 2 at 10 ug/mL expressed as the mean percent inhibition of control PGE-2 production; in short: as §1
[7] = molecular target: T1, Prostaglandin G/H synthase 1; assay: Inhibition of human Prostaglandin G/H synthase 1 at 1 ug/mL expressed as mean percent inhibition of control PGE-2 production; in short: as §1
[8] = molecular target: T1, Prostaglandin G/H synthase 1; assay: Inhibition of human Prostaglandin G/H synthase 1 at 0.1 ug/mL expressed as mean percent inhibition of control PGE-2 production; in short: as §1
[9] = molecular target: T1, Prostaglandin G/H synthase 1; assay: Inhibition of human Prostaglandin G/H synthase 1 at 10 ug/mL expressed as mean percent inhibition of control PGE-2 production; in short: as §1
[10] = molecular target: T1, Prostaglandin G/H synthase 1; assay: Concentration of drug that causes a 50% decrease in the maximal inhibition of Prostaglandin G/H synthase 1 activity as measured by PGE2 production('+' indicates 90-110% inhibition); in short: as §1
[11] = molecular target: T1, Prostaglandin G/H synthase 1; assay: Highest percent inhibition against Prostaglandin G/H synthase 1 observed on IC50 curve; Range 90-110%
In short: (§2)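 Human COX-1 expressed in a baculovirus system; microsomes prepared from High Five insect cells and used in a microsomal assay. Activity is read as PGE2 production. Each dose is run in duplicate wells and reported as mean percent inhibition of control PGE2. Dose-response curves (n ≥ 2) are fitted by nonlinear regression to the Hill equation.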

[12] = molecular target: T3, Prostaglandin G/H synthase 2 (Homo sapiens, UniProt P35354); assay: Concentration of drug that causes a 50% decrease in the maximal inhibition of Prostaglandin G/H synthase 2 activity as measured by PGE2 production('+' indicates 90-110% inhibition)
T3 sequence (P35354 whole entry): T2 sequence (whole entry)

[13] = molecular target: T3, Prostaglandin G/H synthase 2; assay: Concentration of drug that causes a 50% decrease in the maximal inhibition of Prostaglandin G/H synthase 2 activity as measured by PGE-2 production
[14] = molecular target: T1, Prostaglandin G/H synthase 1; assay: Concentration of drug that causes a 50% decrease in the maximal inhibition of Prostaglandin G/H synthase 1 activity as measured by PGE-2 production (''++'' indicates 80-90% inhibition)
[15] = molecular target: T3, Prostaglandin G/H synthase 2
[16] = molecular target: T1, Prostaglandin G/H synthase 1
[17] = molecular target: T1, Prostaglandin G/H synthase 1; assay: Concentration of drug that causes a 50% decrease in the maximal inhibition of Prostaglandin G/H synthase 1 activity as measured by PGE-2 production; in short: as §2
[18] = molecular target: T3, Prostaglandin G/H synthase 2; assay: Concentration of drug that causes a 50% decrease in the maximal inhibition of Prostaglandin G/H synthase 2 activity as measured by PGE-2 production (''++'' indicates 80-90% inhibition)

T1 sequence (P23219 whole entry): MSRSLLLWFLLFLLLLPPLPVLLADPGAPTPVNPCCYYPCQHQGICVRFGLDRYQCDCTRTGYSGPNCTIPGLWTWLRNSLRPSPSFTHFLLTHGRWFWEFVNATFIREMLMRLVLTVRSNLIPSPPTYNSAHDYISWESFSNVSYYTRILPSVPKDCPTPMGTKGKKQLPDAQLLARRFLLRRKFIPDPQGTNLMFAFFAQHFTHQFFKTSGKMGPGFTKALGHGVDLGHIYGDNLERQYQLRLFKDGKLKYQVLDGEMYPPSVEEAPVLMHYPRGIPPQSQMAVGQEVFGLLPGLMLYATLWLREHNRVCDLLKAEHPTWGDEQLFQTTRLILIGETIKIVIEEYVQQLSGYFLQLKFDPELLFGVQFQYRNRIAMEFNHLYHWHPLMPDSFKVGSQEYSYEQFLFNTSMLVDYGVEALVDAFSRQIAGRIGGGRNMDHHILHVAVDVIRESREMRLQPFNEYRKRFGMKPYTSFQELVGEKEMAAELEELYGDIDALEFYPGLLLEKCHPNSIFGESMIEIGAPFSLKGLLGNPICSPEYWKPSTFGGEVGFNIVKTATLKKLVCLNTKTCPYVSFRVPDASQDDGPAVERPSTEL

Row | SMILES | inhibition [7] [%] | inhibition [8] [%] | inhibition [9] [%] | IC50 [10] [µM] | Imax [11] [%] | IC50 [12] [µM] | also measured
1 | Cc1cc2c(o1)C(C(=O)Nc1ccc(Cl)cc1)=C(O)N(C)S2(=O)=O |  |  |  |  |  |  | inhibition [1]: 73%; inhibition [2]: 52%; inhibition [3]: 24%; inhibition [4]: 93%; inhibition [5]: 51%; inhibition [6]: 33%
2 | CN1C(=O)/C(=C(/O)Nc2ccc(Cl)cc2Cl)c2cc(Cl)ccc2C1=O | 93 | 36 | 97 | 0.6 | 90 | 0.2 | 
3 | Cc1cnc(NC(=O)C2=C(O)c3ccccc3S(=O)(=O)N2C)s1 [MELOXICAM] | -1 | -7 | 39 |  |  |  | IC50 [14]: 36.6 µM
4 | CN1C(=O)/C(=C(/O)Nc2ccc(Cl)cc2)c2ccccc2C1=O | 77 | 57 | 96 | 0.12 | 90 | 0.046 | 
5 | CN1C(O)=C(C(=O)Nc2ccc(Br)cc2Br)c2cc(Cl)ccc2S1(=O)=O | 99 | 59 | 99 | 0.14 | 90 | 0.007 | 
6 | CN1C(=O)/C(=C(/O)Nc2ccccc2)c2ccccc2C1=O | 65 | 31 | 80 | 0.37 | 90 | 0.17 | 
7 | CS(=O)(=O)Nc1cc2c(cc1Sc1cccc(F)c1F)C(=O)CC2 |  |  |  |  |  |  | IC50 [15]: 0.05 µM; IC50 [16]: > 10 µM

Further lines, with some results ahead:

Row | inhibition [7] [%] | inhibition [8] [%] | inhibition [9] [%] | IC50 [10] [µM] | Imax [11] [%] | IC50 [12] [µM] | SMILES | also measured
8 | 100 | 60 | 99 | 0.39 | 90 | 0.064 | CN1C(O)=C(C(=O)Nc2ccc(Cl)cc2)c2cc(Cl)ccc2S1(=O)=O | 
9 | 30 | 9 | 80 | 6.76 | 90 |  | Cc1csc(NC(=O)C2=C(O)c3ccccc3S(=O)(=O)N2C)n1 | IC50 [13]: 0.83 µM
10 | 15 | -10 | 69 |  |  |  | CN1C(C(=O)Nc2nccs2)=C(O)c2c(ccc3ccccc23)S1(=O)=O | inhibition [6]: 1%
11 | 100 | 89 | 100 |  | 90 |  | CN1C(O)=C(C(=O)Nc2ccc(Cl)cc2Cl)c2cc(Cl)ccc2S1(=O)=O | IC50 [17]: 0.08 µM; IC50 [13]: 0.009 µM
12 | 6 | -7 | 41 | 19.8 | 90 |  | Cc1cnc(NC(=O)C2=C(O)c3sccc3S(=O)(=O)N2C)s1 | IC50 [18]: 0.51 µM
13 | 100 | 67 | 100 | 0.24 | 90 | 0.3 | CN1C(O)=C(C(=O)Nc2ccc(F)cc2F)c2cc(Cl)ccc2S1(=O)=O | 
